Measured values published in ChEMBL document CHEMBL4613316, “Synthesis and Selective Functionalization of Thiadiazine 1,1-Dioxides with Efficacy in a Model of Huntington's Disease” (ACS Med Chem Lett, 2020).
The source made the active and inactive calls. No cut-off for these calls is given here.

Experiments:
[1] = target: Histone deacetylase 5 (Homo sapiens) (UniProt Q9UQL6); assay: Inhibition of recombinant human GST-His-tagged HDAC5 at 0.1 to 1 uM using fluorogenic HDAC substrate incubated for 30 mins by microplate reader assay
Homo sapiens = organism: Homo sapiens; assay: Agonist activity at HSP70 in human HEK293H cells transfected with HTT17Q assessed as reduction in HTT protein aggregation at 10 uM measured after 6 hrs by DAPI staining based confocal microscopy; format: cell-based
How it was run: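 HEK293H cells transfected with 4 μg HTT17Q-mCherry construct; 24 h post-transfection treated with 10 μM compound or DMSO vehicle control for 6 h. Cells stained with DAPI and imaged by confocal microscopy. Aggregates (puncta) counted per cell with a bright-spot detection tool. Significance assessed against DMSO control.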

[2] = target: Histone deacetylase 3 (Homo sapiens) (UniProt O15379); assay: Inhibition of HDAC3 in human HeLa nuclear extract at 0.1 to 1 uM using HDAC substrate incubated for 30 mins by microplate reader assay; format: cell-free
[3] = target: T1, Protein deacetylase HDAC6 (Homo sapiens) (UniProt Q9UBN7); assay: Inhibition of recombinant human GST-His-tagged HDAC6 at 0.1 to 1 uM using fluorogenic HDAC substrate incubated for 30 mins by microplate reader assay
T1 sequence (whole entry): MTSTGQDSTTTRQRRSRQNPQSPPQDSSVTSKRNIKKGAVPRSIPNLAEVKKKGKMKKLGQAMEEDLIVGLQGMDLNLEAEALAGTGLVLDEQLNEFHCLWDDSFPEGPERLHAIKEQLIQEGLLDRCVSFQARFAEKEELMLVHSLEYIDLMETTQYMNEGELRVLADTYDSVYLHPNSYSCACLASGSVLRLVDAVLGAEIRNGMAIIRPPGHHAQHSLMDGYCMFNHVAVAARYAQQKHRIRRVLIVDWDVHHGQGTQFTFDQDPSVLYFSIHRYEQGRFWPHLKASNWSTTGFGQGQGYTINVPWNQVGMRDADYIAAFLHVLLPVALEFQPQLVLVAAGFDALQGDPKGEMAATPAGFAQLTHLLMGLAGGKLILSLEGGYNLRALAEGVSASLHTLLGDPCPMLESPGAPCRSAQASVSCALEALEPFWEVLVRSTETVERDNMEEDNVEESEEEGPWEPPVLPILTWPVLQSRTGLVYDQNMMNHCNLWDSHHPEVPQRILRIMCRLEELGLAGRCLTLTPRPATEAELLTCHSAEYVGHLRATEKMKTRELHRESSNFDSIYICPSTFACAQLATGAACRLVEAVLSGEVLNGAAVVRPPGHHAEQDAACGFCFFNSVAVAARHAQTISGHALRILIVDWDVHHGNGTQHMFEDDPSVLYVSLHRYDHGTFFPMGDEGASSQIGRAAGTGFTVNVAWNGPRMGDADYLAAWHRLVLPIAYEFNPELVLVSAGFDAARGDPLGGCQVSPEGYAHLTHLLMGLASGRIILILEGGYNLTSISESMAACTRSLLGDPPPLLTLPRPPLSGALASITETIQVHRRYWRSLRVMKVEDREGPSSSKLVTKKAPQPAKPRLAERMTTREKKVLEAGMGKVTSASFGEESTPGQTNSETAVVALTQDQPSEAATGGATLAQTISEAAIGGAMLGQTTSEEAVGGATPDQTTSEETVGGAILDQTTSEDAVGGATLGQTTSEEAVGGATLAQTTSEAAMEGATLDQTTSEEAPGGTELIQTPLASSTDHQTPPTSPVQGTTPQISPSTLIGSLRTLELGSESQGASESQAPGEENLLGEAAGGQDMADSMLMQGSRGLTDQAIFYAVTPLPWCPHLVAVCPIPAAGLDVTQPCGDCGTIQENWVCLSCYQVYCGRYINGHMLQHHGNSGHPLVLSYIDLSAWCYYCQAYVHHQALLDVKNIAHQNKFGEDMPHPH

[4] = target: Histone deacetylase 2 (Homo sapiens) (UniProt Q92769); assay: Inhibition of HDAC2 in human HeLa nuclear extract at 0.1 to 1 uM using HDAC substrate incubated for 30 mins by microplate reader assay; format: cell-free
[5] = target: Histone deacetylase 4 (Homo sapiens) (UniProt P56524); assay: Inhibition of recombinant human GST-His-tagged HDAC4 at 0.1 to 1 uM using fluorogenic HDAC substrate incubated for 30 mins by microplate reader assay
[6] = target: Histone deacetylase 1 (Homo sapiens) (UniProt Q13547); assay: Inhibition of HDAC1 in human HeLa nuclear extract at 0.1 to 1 uM using HDAC substrate incubated for 30 mins by microplate reader assay; format: cell-free
[7] = target: T2, Histone deacetylase 8 (Homo sapiens) (UniProt Q9BY41); assay: Inhibition of recombinant human GST-His-tagged HDAC8 at 1 uM using fluorogenic HDAC substrate incubated for 30 mins by microplate reader assay relative to control
T2 sequence (whole entry): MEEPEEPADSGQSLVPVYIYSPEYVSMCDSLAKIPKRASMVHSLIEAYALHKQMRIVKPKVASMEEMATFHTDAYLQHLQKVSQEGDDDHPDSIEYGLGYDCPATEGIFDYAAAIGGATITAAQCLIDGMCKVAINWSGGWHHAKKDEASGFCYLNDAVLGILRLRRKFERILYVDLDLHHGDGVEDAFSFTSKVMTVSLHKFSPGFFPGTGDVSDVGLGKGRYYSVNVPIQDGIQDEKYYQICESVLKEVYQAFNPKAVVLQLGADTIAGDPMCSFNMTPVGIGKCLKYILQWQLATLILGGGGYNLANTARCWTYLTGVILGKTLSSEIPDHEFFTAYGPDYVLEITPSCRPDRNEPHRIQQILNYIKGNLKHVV

[8] = target: T3, Histone deacetylase 7 (Homo sapiens) (UniProt Q8WUI4); assay: Inhibition of recombinant human GST-His-tagged HDAC7 at 1 uM using fluorogenic HDAC substrate incubated for 30 mins by microplate reader assay relative to control
T3 sequence (whole entry): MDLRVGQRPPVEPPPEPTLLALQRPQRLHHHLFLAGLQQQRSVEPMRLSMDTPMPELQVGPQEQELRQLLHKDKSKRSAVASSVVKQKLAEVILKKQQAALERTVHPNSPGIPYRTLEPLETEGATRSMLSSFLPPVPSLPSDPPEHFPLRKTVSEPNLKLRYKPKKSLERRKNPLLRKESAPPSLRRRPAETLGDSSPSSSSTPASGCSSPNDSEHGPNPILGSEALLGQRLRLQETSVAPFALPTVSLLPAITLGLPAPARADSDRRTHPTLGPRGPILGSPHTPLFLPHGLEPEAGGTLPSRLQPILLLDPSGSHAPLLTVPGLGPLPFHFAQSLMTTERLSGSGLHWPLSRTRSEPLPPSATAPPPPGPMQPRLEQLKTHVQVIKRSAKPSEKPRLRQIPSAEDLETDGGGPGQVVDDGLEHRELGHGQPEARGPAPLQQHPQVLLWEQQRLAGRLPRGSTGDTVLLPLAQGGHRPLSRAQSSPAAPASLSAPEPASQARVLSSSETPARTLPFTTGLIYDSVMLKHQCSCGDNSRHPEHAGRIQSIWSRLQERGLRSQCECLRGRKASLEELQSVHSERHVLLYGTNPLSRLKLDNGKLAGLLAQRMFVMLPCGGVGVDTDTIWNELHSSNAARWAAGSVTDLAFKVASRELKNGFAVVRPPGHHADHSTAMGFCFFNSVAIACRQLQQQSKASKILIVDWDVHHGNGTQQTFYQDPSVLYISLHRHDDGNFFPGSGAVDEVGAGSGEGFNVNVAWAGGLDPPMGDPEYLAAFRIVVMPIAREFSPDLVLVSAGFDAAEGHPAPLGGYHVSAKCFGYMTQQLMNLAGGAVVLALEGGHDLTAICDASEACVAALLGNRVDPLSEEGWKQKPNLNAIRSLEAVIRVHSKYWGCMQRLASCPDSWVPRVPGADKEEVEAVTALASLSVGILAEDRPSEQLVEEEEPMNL

Chain of Histone deacetylase 4 (Homo sapiens) (P56524 whole entry): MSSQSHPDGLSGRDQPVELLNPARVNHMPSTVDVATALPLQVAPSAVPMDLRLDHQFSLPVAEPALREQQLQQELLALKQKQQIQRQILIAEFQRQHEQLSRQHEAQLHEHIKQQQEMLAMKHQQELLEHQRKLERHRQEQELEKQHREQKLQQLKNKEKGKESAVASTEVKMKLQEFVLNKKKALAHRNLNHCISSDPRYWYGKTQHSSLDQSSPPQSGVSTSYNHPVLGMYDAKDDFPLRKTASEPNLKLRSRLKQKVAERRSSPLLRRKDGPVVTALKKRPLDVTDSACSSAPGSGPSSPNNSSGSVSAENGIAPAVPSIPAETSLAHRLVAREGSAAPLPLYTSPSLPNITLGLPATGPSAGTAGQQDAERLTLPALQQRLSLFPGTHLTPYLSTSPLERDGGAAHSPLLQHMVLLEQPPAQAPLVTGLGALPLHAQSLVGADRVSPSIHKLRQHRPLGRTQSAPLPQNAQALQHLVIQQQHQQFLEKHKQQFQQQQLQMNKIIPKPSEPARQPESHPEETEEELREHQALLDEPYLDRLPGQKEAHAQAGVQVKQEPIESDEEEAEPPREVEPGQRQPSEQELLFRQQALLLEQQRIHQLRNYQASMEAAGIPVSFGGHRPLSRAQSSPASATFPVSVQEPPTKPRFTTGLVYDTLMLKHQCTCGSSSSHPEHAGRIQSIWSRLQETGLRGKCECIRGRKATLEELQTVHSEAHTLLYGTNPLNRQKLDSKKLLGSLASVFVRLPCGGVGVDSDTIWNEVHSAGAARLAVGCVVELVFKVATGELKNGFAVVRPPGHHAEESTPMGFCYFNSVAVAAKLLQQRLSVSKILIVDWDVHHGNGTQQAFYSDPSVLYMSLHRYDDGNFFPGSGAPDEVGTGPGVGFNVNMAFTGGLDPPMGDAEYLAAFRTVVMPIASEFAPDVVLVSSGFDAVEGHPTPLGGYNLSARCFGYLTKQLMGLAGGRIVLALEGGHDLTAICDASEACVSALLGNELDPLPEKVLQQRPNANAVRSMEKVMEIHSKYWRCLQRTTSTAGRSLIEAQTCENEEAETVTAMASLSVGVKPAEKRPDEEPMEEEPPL
Chain of Histone deacetylase 5 (Homo sapiens) (Q9UQL6 whole entry): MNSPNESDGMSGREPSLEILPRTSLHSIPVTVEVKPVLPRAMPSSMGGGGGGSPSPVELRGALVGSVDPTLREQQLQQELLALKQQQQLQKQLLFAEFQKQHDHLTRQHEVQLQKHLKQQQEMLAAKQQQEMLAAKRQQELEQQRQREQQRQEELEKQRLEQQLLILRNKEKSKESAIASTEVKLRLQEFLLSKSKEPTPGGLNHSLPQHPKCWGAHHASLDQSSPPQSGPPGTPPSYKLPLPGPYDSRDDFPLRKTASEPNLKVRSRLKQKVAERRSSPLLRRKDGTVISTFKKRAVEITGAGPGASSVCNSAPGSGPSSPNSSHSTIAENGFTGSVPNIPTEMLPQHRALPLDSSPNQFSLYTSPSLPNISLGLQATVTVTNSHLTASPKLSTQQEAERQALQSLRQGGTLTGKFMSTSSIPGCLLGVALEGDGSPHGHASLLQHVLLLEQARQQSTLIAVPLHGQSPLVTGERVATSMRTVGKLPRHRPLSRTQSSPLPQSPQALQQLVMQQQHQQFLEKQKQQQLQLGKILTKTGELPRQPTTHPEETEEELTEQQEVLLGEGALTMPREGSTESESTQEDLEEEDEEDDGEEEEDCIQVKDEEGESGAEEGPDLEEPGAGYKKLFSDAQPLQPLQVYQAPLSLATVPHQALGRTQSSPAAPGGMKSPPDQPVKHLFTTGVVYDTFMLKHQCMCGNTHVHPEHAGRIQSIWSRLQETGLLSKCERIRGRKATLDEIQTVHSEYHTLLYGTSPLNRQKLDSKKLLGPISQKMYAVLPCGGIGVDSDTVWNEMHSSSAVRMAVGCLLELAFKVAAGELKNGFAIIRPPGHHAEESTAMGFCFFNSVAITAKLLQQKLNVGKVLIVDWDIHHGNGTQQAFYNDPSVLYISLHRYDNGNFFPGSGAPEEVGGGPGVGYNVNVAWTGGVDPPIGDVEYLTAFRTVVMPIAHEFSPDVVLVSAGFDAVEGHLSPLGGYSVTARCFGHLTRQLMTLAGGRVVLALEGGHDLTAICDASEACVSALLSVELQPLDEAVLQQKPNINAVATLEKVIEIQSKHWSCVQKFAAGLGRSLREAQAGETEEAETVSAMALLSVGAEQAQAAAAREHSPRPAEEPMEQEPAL
Chain of Histone deacetylase 3 (Homo sapiens) (O15379 whole entry): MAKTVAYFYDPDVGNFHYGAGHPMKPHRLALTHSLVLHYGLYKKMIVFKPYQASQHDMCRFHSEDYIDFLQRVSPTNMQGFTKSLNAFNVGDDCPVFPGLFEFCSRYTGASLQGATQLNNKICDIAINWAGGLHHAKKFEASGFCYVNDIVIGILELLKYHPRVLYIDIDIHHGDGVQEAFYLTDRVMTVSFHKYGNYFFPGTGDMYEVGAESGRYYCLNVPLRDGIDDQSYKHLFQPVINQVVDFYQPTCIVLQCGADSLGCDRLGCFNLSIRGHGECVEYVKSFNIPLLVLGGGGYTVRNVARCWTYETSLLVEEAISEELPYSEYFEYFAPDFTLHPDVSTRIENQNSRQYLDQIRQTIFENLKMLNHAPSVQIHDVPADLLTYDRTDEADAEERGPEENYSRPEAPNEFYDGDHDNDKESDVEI
Chain of Histone deacetylase 2 (Homo sapiens) (Q92769 whole entry): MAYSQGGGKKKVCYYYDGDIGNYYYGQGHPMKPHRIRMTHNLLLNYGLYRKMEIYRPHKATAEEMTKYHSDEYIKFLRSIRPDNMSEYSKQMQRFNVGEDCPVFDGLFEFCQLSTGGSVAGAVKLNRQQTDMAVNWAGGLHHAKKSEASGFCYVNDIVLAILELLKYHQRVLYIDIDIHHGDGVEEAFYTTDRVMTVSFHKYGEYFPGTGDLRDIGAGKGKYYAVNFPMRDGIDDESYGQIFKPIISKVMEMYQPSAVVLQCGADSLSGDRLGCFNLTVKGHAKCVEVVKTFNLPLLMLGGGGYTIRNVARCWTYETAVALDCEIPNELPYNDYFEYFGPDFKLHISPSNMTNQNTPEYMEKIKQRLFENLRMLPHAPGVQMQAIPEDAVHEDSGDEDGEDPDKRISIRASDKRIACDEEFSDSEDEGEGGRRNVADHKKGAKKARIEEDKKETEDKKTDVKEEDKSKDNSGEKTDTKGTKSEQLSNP
Chain of Histone deacetylase 1 (Homo sapiens) (Q13547 whole entry): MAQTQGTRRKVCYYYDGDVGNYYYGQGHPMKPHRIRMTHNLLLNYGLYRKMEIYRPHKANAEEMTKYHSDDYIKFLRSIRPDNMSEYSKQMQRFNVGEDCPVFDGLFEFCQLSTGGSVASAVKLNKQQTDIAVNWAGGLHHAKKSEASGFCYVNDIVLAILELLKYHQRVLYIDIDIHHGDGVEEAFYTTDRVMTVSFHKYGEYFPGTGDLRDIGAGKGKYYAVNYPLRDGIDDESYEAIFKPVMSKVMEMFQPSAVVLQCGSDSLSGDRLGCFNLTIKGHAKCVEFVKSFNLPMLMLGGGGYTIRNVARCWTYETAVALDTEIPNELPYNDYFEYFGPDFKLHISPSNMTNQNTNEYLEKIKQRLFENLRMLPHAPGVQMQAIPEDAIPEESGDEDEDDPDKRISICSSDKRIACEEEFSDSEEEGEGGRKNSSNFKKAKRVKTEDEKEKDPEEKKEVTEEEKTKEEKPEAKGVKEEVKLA

inhibition [1] | inhibition [2] | inhibition [3] | inhibition [4] | inhibition [5] | inhibition [6] | inhibition [7] [%] | inhibition [8] [%] | Compound | Activity (Homo sapiens)
inactive | inactive | inactive | inactive | inactive | inactive | 35 to 60 |  | COC(=O)CCCN1C=C(C(=O)O)C(c2ccc(Cl)cc2Cl)NS1(=O)=O (stereo not given) | Active
 |  |  |  |  |  |  |  | O=C(O)CCCN1C=C(C(=O)O)C(c2ccc(Cl)cc2Cl)NS1(=O)=O (stereo not given) | Active
 |  |  |  |  |  |  |  | COC(=O)CCCN1C=C(C(=O)OCc2ccccc2)C(c2ccc(Cl)cc2Cl)NS1(=O)=O (stereo not given) | Active
 |  |  |  |  |  |  |  | CCOC(=O)C1=CN(Cc2ccc(C(=O)O)cc2)S(=O)(=O)NC1c1ccc(Cl)cc1Cl (stereo not given) | Active
inactive | inactive | inactive | inactive | inactive | inactive | 35 to 60 |  | CCOC(=O)C1=CNS(=O)(=O)N(Cc2ccc(C(=O)O)cc2)C1c1ccc(Cl)cc1Cl (stereo not given) | Active
 |  |  |  |  |  |  |  | CCOC(=O)C1=CN(CCCC(=O)OC)S(=O)(=O)NC1c1ccc(Cl)cc1Cl (stereo not given) | Active
inactive | inactive | inactive | inactive | inactive | inactive | 35 to 60 | 40 | CCOC(=O)C1=CN(Cc2ccc(C(=O)NO)cc2)S(=O)(=O)NC1c1ccc(Cl)cc1Cl (stereo not given) | Active
 |  |  |  |  |  |  |  | CCOC(=O)C1=CN(Cc2ccc(CO)cc2)S(=O)(=O)NC1c1ccc(Cl)cc1Cl (stereo not given) | Active
inactive | inactive | inactive | inactive | inactive | inactive | 35 to 60 |  | CCOC(=O)C1=CN(CCCC(=O)NO)S(=O)(=O)NC1c1ccc(Cl)cc1Cl (stereo not given) | Active
 |  |  |  |  |  |  |  | CC1=C(C(=O)OCc2ccccc2)C(c2ccc(Cl)cc2Cl)NC(=O)N1CCCC(=O)O (stereo not given) | Active
 |  |  |  |  |  |  |  | CCOC(=O)C1=CN(C(=O)OC(C)(C)C)S(=O)(=O)N(Cc2ccc(C(=O)OC(C)(C)C)cc2)C1c1ccc(Cl)cc1Cl (stereo not given) | Active
